# Columns and labels:
# Type in all cases: functional, Mus musculus
# Details in all cases: route intraperitoneal
# [1] = system: L1210 (1565); test: Antitumor activity against L-1210 leukemia cell line in BDF1 mice after injecting 0.25 mg/kg ip dose
# In short: (§1)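 Female BDF1 mice received 10⁵ viable L-1210 ascites cells ip. Aqueous test compound was given ip starting the same day, daily five times a week for 4 weeks or until death, with five mice per dose. Read-out was T/C, the mean survival time of treated mice over untreated controls. Mice alive at 4 weeks were counted as long-term survivors.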
# [2] = system: L1210 (1565); test: Antitumor activity against L-1210 leukemia cell line in BDF1 mice after injecting 8 mg/kg ip dose; in short: as §1
# [3] = system: L1210 (1565); test: Antitumor activity against L-1210 leukemia cell line in BDF1 mice after injecting 0.125 mg/kg ip dose; in short: as §1
# [4] = system: L1210 (1565); test: Antitumor activity against L-1210 leukemia cell line in BDF1 mice after injecting 16 mg/kg ip dose; in short: as §1
# [5] = system: P388; test: Antitumor activity against P-388 leukemia cell line in BDF1 mice after injecting 3.0 mg/kg ip dose
# [6] = system: L1210 (1565); test: Antitumor activity against L-1210 leukemia cell line in BDF1 mice after injecting 0.5 mg/kg ip dose; in short: as §1
# [7] = system: L1210 (1565); test: Antitumor activity against L-1210 leukemia cell line in BDF1 mice after injecting 2.0 mg/kg ip dose; in short: as §1
# [8] = system: P388; test: Antitumor activity against P-388 leukemia cell line in BDF1 mice after injecting 8.0 mg/kg ip dose
# [9] = system: L1210 (1565); test: Antitumor activity against L-1210 leukemia cell line in BDF1 mice after injecting 2 mg/kg ip dose; in short: as §1
# [10] = system: P388; test: Antitumor activity against P-388 leukemia cell line in BDF1 mice after injecting 0.38 mg/kg ip dose
# [11] = system: P388; test: Antitumor activity against P-388 leukemia cell line in BDF1 mice after injecting 2.4 mg/kg ip dose
# [12] = system: L1210 (1565); test: Antitumor activity against L-1210 leukemia cell line in BDF1 mice after injecting 0.05 mg/kg ip dose; in short: as §1
# [13] = system: L1210 (1565); test: Antitumor activity against L-1210 leukemia cell line in BDF1 mice after injecting 0.1 mg/kg ip dose; in short: as §1
# [14] = system: L1210 (1565); test: Antitumor activity against L-1210 leukemia cell line in BDF1 mice after injecting 4 mg/kg ip dose; in short: as §1
# [15] = system: P388; test: Antitumor activity against P-388 leukemia cell line in BDF1 mice after injecting 4 mg/kg ip dose
# [16] = system: P388; test: Antitumor activity against P-388 leukemia cell line in BDF1 mice after injecting 6.25 mg/kg ip dose
structure (smiles),measurement,setting,value
CC1OC(O[C@H]2C[C@](O)(CCO)Cc3c(O)c4c(c(O)c32)C(=O)c2ccccc2C4=O)CC(N)C1O.Cl (stereo not given in full),T/C,[1],450%
CC1OC(O[C@H]2C[C@](O)(C(=O)NOCc3ccccc3)Cc3c(O)c4c(c(O)c32)C(=O)c2ccccc2C4=O)CC(N)C1O.Cl (stereo not given in full),T/C,[2],100%
C[C@@H]1O[C@@H](O[C@H]2C[C@](O)([C@H](C)O)Cc3c(O)c4c(c(O)c32)C(=O)c2ccccc2C4=O)C[C@@H](N)[C@@H]1O.Cl (stereo in doubt; 35),T/C,[3]; 0.125 mg/kg,270%
CC1OC(O[C@H]2C[C@](O)(C(=O)Nc3ccccc3)Cc3c(O)c4c(c(O)c32)C(=O)c2ccccc2C4=O)CC(N)C1O.Cl (stereo not given in full),T/C,[4],120%
C[C@@H]1O[C@@H](O[C@H]2C[C@](O)([C@H](C)O)Cc3c(O)c4c(c(O)c32)C(=O)c2ccccc2C4=O)C[C@@H](N)[C@@H]1O.Cl (stereo in doubt; 25),T/C,[3]; 0.125 mg/kg,220%
CC1OC(O[C@H]2C[C@](O)(C(=O)N(C)c3ccccc3)Cc3c(O)c4c(c(O)c32)C(=O)c2ccccc2C4=O)CC(N)C1O.Cl (stereo not given in full),T/C,[4],120%
CC[C@@]1(O)Cc2c(O)c3c(c(O)c2[C@@H](O[C@H]2C[C@H](N)[C@H](O)[C@H](C)O2)C1)C(=O)c1ccccc1C3=O.Cl,T/C,[5],155%
same,T/C,[6],420%
CC(=O)[C@]1(O)Cc2c(O)c3c(c(O)c2[C@@H](O[C@H]2C[C@@H](N)[C@@H](O)[C@H](C)O2)C1)C(=O)c1ccccc1C3=O.Cl,T/C,[6],240%
COc1cccc2c1C(=O)c1c(O)c3c(c(O)c1C2=O)C[C@@](O)(C(=O)CO)C[C@@H]3O[C@H]1C[C@H](N)[C@H](O)[C@H](C)O1 [DOXORUBICIN],T/C,[7],330%
same,T/C,[8],174%
COc1cccc2c1C(=O)c1c(O)c3c(c(O)c1C2=O)C[C@@](O)(C(C)=O)C[C@@H]3O[C@H]1C[C@H](N)[C@H](O)[C@H](C)O1 [DAUNORUBICIN],T/C,[6],290%
same,T/C,[8],143%
COC1C(N)CC(O[C@H]2C[C@](O)(CO)Cc3c(O)c4c(c(O)c32)C(=O)c2ccccc2C4=O)OC1C.Cl (stereo not given in full),T/C,[3],350%
C[C@@H]1O[C@@H](O[C@H]2C[C@@](C)(O)Cc3c(O)c4c(c(O)c32)C(=O)c2ccccc2C4=O)C[C@@H](N)[C@H]1O.Cl,T/C,[9],470%
C[C@@H]1O[C@@H](O[C@H]2C[C@](O)([C@H](C)O)Cc3c(O)c4c(c(O)c32)C(=O)c2ccccc2C4=O)C[C@@H](N)[C@@H]1O.Cl (stereo in doubt; 36),T/C,[3]; 0.125 mg/kg,360%
C[C@@H]1O[C@@H](O[C@H]2C[C@](O)([C@@H](C)O)Cc3c(O)c4c(c(O)c32)C(=O)c2ccccc2C4=O)C[C@@H](N)[C@@H]1O.Cl,T/C,[3],250%
C[C@@H]1OC(O[C@H]2C[C@](O)(CO)Cc3c(O)c4c(c(O)c32)C(=O)c2ccccc2C4=O)C[C@H](N)[C@H]1O.Cl (stereo not given in full),T/C,[10],174%
same,T/C,[3],340%
COC1C(N)CC(O[C@H]2C[C@](O)(C(C)=O)Cc3c(O)c4c(c(O)c32)C(=O)c2ccccc2C4=O)OC1C.Cl (stereo not given in full),T/C,[1],230%
CC(=O)[C@]1(O)Cc2c(O)c3c(c(O)c2[C@@H](O[C@H]2C[C@@H](N)[C@H](O)[C@H](C)O2)C1)C(=O)c1ccccc1C3=O.Cl,T/C,[11],174%
same,T/C,[12],230%
C[C@@H]1OC(O[C@H]2C[C@](O)(CO)Cc3c(O)c4c(c(O)c32)C(=O)c2ccccc2C4=O)C[C@H](N)[C@@H]1O.Cl (stereo not given in full),T/C,[13],230%
CC1OC(O[C@H]2C[C@](O)(C(=O)NCc3ccccc3)Cc3c(O)c4c(c(O)c32)C(=O)c2ccccc2C4=O)CC(N)C1O.Cl (stereo not given in full),T/C,[14],130%
CC1CC(N)CC(O[C@H]2C[C@](O)(CO)Cc3c(O)c4c(c(O)c32)C(=O)c2ccccc2C4=O)O1.Cl (stereo not given in full),T/C,[3],280%
CC[C@@]1(O)Cc2c(O)c3c(c(O)c2[C@@H](O[C@H]2C[C@H](N)[C@@H](O)[C@H](C)O2)C1)C(=O)c1ccccc1C3=O.Cl,T/C,[6],460%
same,T/C,[15],184%
CCCNC(=O)[C@]1(O)Cc2c(O)c3c(c(O)c2[C@@H](OC2CC(N)C(O)C(C)O2)C1)C(=O)c1ccccc1C3=O.Cl (stereo not given in full),T/C,[9],120%
C[C@@H]1O[C@@H](O[C@H]2C[C@@](C)(O)Cc3c(O)c4c(c(O)c32)C(=O)c2ccccc2C4=O)C[C@@H](N)[C@@H]1O.Cl,T/C,[16],192%
same,T/C,[6],400%
